rRNA inh HTS: inhibits bacterial ribosomal RNA function over humanized ribosomes | E. coli WT GFP vs humanized-ribosome RFP mutants, fluorescence, 24 h; active compounds read low; DMSO median 0, no signal -100 | GFP signal change (wild-type ribosome), % (test concentration not listed) | 1.6% of 350,000 active | AID 720706;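 active means significant combined selectivity score with lowered wild-type GFP, culture density cut under 30%, mutant RFP and density less affected; inactive means any of these conditions unmet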
FGF22 binding: shifts melting point of recombinant human FGF22 | Q9HCT0 | recombinant FGF22 thermal shift, SYPRO orange fluorescence; percent of sucrose octasulfate shift, DMSO zero | activity (Tm shift, normalised), % at 9.99 µM | 1.5% of 340,000 active;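 active means mean Tm shift, scaled 0 neutral to 100 positive control, at about 1.3% or above, every replicate too, limit read from the data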
Target sequence (Q9HCT0 whole entry, looked up): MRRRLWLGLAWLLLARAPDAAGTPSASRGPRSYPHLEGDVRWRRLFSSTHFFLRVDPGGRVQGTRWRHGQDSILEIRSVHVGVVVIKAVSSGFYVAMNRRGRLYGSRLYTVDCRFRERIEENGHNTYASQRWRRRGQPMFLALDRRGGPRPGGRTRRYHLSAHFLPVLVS
C2C12 statin: protects C2C12 myotubes from simvastatin toxicity; ATP luminescence, 48 h; scaled: DMSO 0, geranylgeraniol control 100; rescue of ATP level, % at 7.49 µM; 0.78% of 330,000 active; AID 602340;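 active means mean ATP rescue above about 67%, or every replicate alone reaching that limit, limit read from the data, passing the limit was not always enough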;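 further: myotubes were challenged with 10 µM simvastatin during compound exposure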
FN deposit inh: fibronectin deposition inhibition; AH1F fibroblasts, Alexa488-fibronectin deposition fluorescence, overnight; inhibition, % at 12.6 µM; 0.086% of 350,000 active; AID 743247;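 active means mean inhibition across replicates of 30% or more, regardless of how many single replicates reach that level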
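Material: AH1F fibroblasts assembling fluorescent fibronectin matrix; amount: 10000 AH1F cells/well; medium: DMEM, 2% serum; reagent: Alexa488-fibronectin, 24 nM final in well; dosing: single compound dose, delivered by pin transfer; incubation: 1 h adhesion, overnight exposure; detection: fluorescence after three HBSS washes, excitation 485 nm, emission 525 nm; measure: fibronectin deposition inhibition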
SIRT5 block: blocks human SIRT5 desuccinylation of peptide. Q9NXA8. Purified SirT5, succinyl-peptide AMC, trypsin-coupled fluorescence. inhibition, % at 15 µM. 1.1% of 330,000 active; in the data active means inhibition above about 15%
Target sequence (Q9NXA8 whole entry, looked up): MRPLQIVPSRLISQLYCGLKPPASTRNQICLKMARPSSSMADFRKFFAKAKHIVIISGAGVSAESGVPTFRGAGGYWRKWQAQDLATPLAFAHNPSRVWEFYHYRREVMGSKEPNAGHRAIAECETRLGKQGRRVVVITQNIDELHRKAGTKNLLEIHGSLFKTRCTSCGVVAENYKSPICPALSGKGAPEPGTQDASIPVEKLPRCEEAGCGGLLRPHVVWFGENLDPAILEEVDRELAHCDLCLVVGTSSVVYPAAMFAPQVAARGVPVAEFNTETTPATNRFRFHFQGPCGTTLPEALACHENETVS
E-selectin induc: induces E-selectin expression in human endothelial cells; P16581; HUVEC E-selectin immunofluorescence imaging; normalized: neutral wells 0, TNF-alpha wells 100; activation, % at 7.58 µM; 0.37% of 260,000 active;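 active means mean E-selectin-positive cell signal at least 10% of the positive control, reached in at least 60% of replicates, without over 20% cell loss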
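Assay system: HUVEC, human umbilical vein endothelial cells / Amount: 3,000 HUVEC/well / Controls: TNF-alpha positive control, DMSO neutral control / Compound dosing: single concentration / Medium: EGM-2 over gelatin coat / Evaluation: percent E-selectin-positive cells / Signal: immunofluorescence imaging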
Of the large screens only hits and unclear results are named; the others gave an inactive call; ! = not active in a repeat. Compounds with a hit are over-represented: about 4% of the library has one in this group of screens.

CC1=Nc2ccc(C)cc2/C1=C/c1c(N)n2nc(CC(=O)N3CCOCC3)sc2nc1=O	none (no result: E-selectin induc)
C[C@H]1CN([C@@H](C)CO)C(=O)c2cccc(NC(=O)Nc3ccc4c(c3)OCO4)c2O[C@@H]1CN(C)Cc1ccncc1	none (no result: FN deposit inh)
Nc1ccccc1SCc1ccccc1	FGF22 binding 43 (no result: E-selectin induc)
COc1ccc(C(=O)Nc2ccc3c(c2)OC[C@@H](C)NC[C@@H](C)[C@@H](OC)CN(C)C3=O)cc1	none
O=C(C[C@@H]1CC[C@@H]2[C@H](COC[C@H](O)CN2CCC(F)(F)F)O1)N1CCC(Cc2ccccc2)CC1	none
C=C1CCN(c2ccc(C(=O)NCc3ccc(OC)cc3)cc2[N+](=O)[O-])CC1	none (no result: C2C12 statin, SIRT5 block)
COC(=O)C1=C(C)NC2=C(C(=O)CCC2)C1c1ccc(-c2ccsc2C(=O)OC)o1 (configuration not stated)	rRNA inh HTS -24 (no result: C2C12 statin, E-selectin induc)
COc1ccc(S(=O)(=O)N(C)C[C@@H]2Oc3c(NS(C)(=O)=O)cccc3C(=O)N([C@@H](C)CO)C[C@H]2C)cc1	SIRT5 block 20.1!
Cc1cc(NC(=O)COc2cccc(C)c2C)no1	none
COc1ccccc1C1=NOC(COC(=O)c2ccc(Br)cc2)C1 (configuration not stated)	FGF22 binding 43.0
OCCCc1cn(-c2ccccc2)c2ccccc12	rRNA inh HTS -39 (no result: C2C12 statin, FN deposit inh, E-selectin induc)
COCC(C)n1c(C)cc(C(=O)COC(=O)CN=C2NS(=O)(=O)c3ccccc32)c1C (configuration not stated)	none
CCCNC(=O)[C@@H]1[C@@H](CO)[C@@H]2Cn3c(ccc(-c4ccc(OC)cc4)c3=O)[C@@H]2N1CCC	none (no result: FN deposit inh)
FC(F)(F)c1ccc(Cl)c(NC(=S)N/N=C/c2ccccc2Cl)c1	SIRT5 block 27.6 (no result: C2C12 statin, E-selectin induc)
O=C(c1ccc(F)cc1)N1CC(=O)N2[C@H](CO)[C@@H](c3ccc(-c4cccnc4)cc3)[C@H]2C1	none (no result: C2C12 statin, FN deposit inh)
Cc1ccc(C(=O)c2cc(C)sc2N)cc1	FGF22 binding 43 (no result: rRNA inh HTS, C2C12 statin, E-selectin induc)
Cc1ccccc1Nc1c(-c2ccccn2)nc2ccccn12	rRNA inh HTS -54 (no result: E-selectin induc)
Cc1cccn2c(Nc3ccccc3)c(-c3ccccn3)nc12	rRNA inh HTS -43
Cc1cccc(NS(=O)(=O)c2ccc3[nH]c(=O)cc(C(=O)O)c3c2)c1	rRNA inh HTS -15 (no result: C2C12 statin)
CCOC(=O)/C=C1\SCC(=O)N1CC(=O)NCc1ccc(OC)c(OC)c1	FGF22 binding 43
COCC#Cc1ccc2c(c1)O[C@@H](CN(C)CC1CCCC1)[C@H](C)CN([C@@H](C)CO)S2(=O)=O	SIRT5 block 23.7
C=C1c2cccc(O)c2C(=O)C2C(=O)[C@]3(O)C(=O)C(C(N)=O)C(=O)[C@@H](N(C)C)[C@@H]3[C@@H](O)[C@H]12 (some centres not stated)	SIRT5 block 45.7 (no result: rRNA inh HTS, FN deposit inh)
Cc1ccc(Cc2c(-c3ccc(Br)cc3)nc3cc(C)ccn23)cc1	SIRT5 block 28
CCC(=O)Nc1ccc2c(c1)C(=O)N(C)C[C@H](OC)[C@H](C)CN(CC1CCOCC1)[C@@H](C)CO2	none (no result: FGF22 binding, FN deposit inh, SIRT5 block)
Cc1nn(-c2ccccc2)c(Cl)c1/C=N/NC(N)=O	none (no result: C2C12 statin)
CC(=O)c1ccc(N2CCN(S(=O)(=O)c3cccc4nsnc34)CC2)cc1	FGF22 binding 43
N=c1c(C(=O)NC2CCCCC2)cc2c(=O)n3ccccc3nc2n1Cc1ccc(F)cc1	SIRT5 block 22.7
O=c1[nH]c(CN2CCN(c3ccccc3O)CC2)nc2scc(-c3ccccc3Cl)c12	none (no result: E-selectin induc)
O=C(Nc1ccc(F)cc1)N1C[C@@H]2[C@H](c3ccccc31)[C@H](CO)N2C(=O)c1cccnc1	none
Cc1nnn(C23CC4CC(CC(CC(=O)Nc5cccc(F)c5)(C4)C2)C3)n1	none
CCC(=O)N(C)C[C@H]1Oc2ncc(Br)cc2C(=O)N([C@@H](C)CO)C[C@H]1C	E-selectin induc 90
Cc1ccc(S(=O)(=O)N2C[C@H]3n4c(=O)ccc(=O)n4C[C@H](OC(=O)NCc4ccccc4)[C@@]3(O)C2)cc1	none
Cc1noc(C)c1NC(=O)Nc1ccc2c(c1)C(=O)N([C@H](C)CO)C[C@H](C)[C@H](CN(C)S(=O)(=O)c1ccc(F)cc1)O2	none (no result: FGF22 binding)
Oc1cccc(/C=N/N(Cc2ccccc2)c2ccccc2)c1	rRNA inh HTS -42 (no result: C2C12 statin)
CCOC(=O)C1=CN(Cc2cccc(I)c2)S(=O)(=O)N(C)C1C (configuration not stated)	none (no result: E-selectin induc)
CO[C@@H]1CN(C)C(=O)c2ccc(NC(=O)CC(F)(F)F)cc2OC[C@H](C)N(C(C)=O)C[C@H]1C	none (no result: C2C12 statin)
C[C@H]1CN([C@@H](C)CO)C(=O)c2cccc(NS(=O)(=O)c3cccs3)c2O[C@@H]1CN(C)Cc1ccc(-c2ccccc2)cc1	none (no result: FN deposit inh)
COC(=O)C1=C(C)Nc2c(c(=O)n(C)c(=O)n2C)C1c1cccc(O)c1 (configuration not stated)	SIRT5 block 20
CCCN1C[C@H](C)[C@H](OC)CN(C)C(=O)c2cc(NC(=O)NC3CCCCC3)ccc2OC[C@@H]1C	none
O=C(O)C1=CCC(c2ccc(Cl)c(Cl)c2)N(S(=O)(=O)c2ccc(F)cc2)C1c1cccc(F)c1 (configuration not stated)	FGF22 binding 43 (no result: C2C12 statin, SIRT5 block)
CCC(=O)N1[C@H](CO)[C@H]2c3ccccc3N(C(=O)c3cccc(OC)c3)C[C@H]21	none (no result: FGF22 binding, FN deposit inh, SIRT5 block)
CCCNC(=O)N[C@H]1CC[C@H](CCn2cc(C3CCCCC3)nn2)O[C@@H]1CO	none
N#Cc1c(-c2ccccc2)nc(SCC(=O)N(c2ccccc2)c2ccccc2)[nH]c1=O	rRNA inh HTS -49.3
Cc1noc(C)c1S(=O)(=O)Nc1cccc2c1O[C@H](CN(C)S(=O)(=O)c1cn(C)cn1)[C@H](C)CN([C@H](C)CO)C2=O	none (no result: FN deposit inh)
CCOC(=O)Cn1c(N2CCOCC2)nc2c1c(=O)[nH]c(=O)n2C	C2C12 statin 118.4 (no result: rRNA inh HTS, FGF22 binding, FN deposit inh, SIRT5 block, E-selectin induc)
c1ccc(-n2cc(CN3CCC(N4CCOCC4)CC3)c(-c3ccc4c(c3)OCO4)n2)cc1	none (no result: E-selectin induc)
CC(C)(C)c1ccc(-n2nc(C#N)c(Cl)cc2=O)cc1	FN deposit inh 30 (no result: C2C12 statin, E-selectin induc)
Cn1c2ccccc2c(=O)c2c(=O)n(Cc3ccco3)c(-c3ccc(F)cc3)nc21	rRNA inh HTS -38 (no result: C2C12 statin)
COc1cccc(/C=C2\SC(=S)N(CCCC(=O)Nc3ccc(C(=O)O)cc3)C2=O)c1	none

Source: PubChem BioAssay (Broad Institute)
